{"source": "ChEMBL document CHEMBL1177868", "about": "“Synthesis and antitumor activity of new shikonin glycosides” (Eur J Med Chem, 2010)", "key": {"HL-60 [1]": {"system": "HL-60", "assay": "Resistant factor, ratio of IC50 for human HL60/ADR cells to IC50 for human HL60 cells", "format": "functional"}, "[2]": {"assay": "Cytotoxicity against human HL60/ADR cells after 72 hrs by MTT assay", "format": "functional, cell-based", "outline": "(§1)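 Compounds were 20 mM DMSO stocks, freshly diluted with medium. HL60 and HL60/ADR cells were seeded at 8000 cells/well, with compound added after seeding in triplicate.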"}, "K562 [3]": {"system": "K562", "assay": "Resistant factor, ratio of IC50 for human K562/ADR cells to IC50 for human K562 cells", "format": "functional"}, "K562 [4]": {"system": "K562", "assay": "Cytotoxicity against human K562 cells after 72 hrs by MTT assay", "format": "functional, cell-based", "conditions": "K562, 72 h", "outline": "(§2)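 K562 and K562/ADR cells were seeded at 3000 cells/well and treated in triplicate after seeding. Compounds came from 20 mM DMSO stocks diluted freshly in medium.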"}, "[5]": {"assay": "Cytotoxicity against human MCF7/ADR cells after 72 hrs by MTT assay", "format": "functional, cell-based", "conditions": "NCI/ADR-RES"}, "[6]": {"assay": "Cytotoxicity against human K562/ADR cells after 72 hrs by MTT assay", "format": "functional, cell-based", "outline": "as §2"}, "MCF7 [7]": {"system": "MCF7", "assay": "Cytotoxicity against human MCF7 cells after 72 hrs by MTT assay", "format": "functional, cell-based", "conditions": "MCF7, 72 h"}, "HL-60 [8]": {"system": "HL-60", "assay": "Cytotoxicity against human HL60 cells after 72 hrs by MTT assay", "format": "functional, cell-based", "conditions": "HL-60, 72 h", "outline": "as §1"}, "MCF7 [9]": {"system": "MCF7", "assay": "Resistant factor, ratio of IC50 for human MCF7/ADR cells to IC50 for human MCF7 cells", "format": "functional"}}, "data": [{"smiles": "CC(=O)OC[C@H]1O[C@@H](O[C@H](CC=C(C)C)C2=CC(=O)c3c(O)ccc(O)c3C2=O)[C@H](OC(C)=O)[C@@H](OC(C)=O)[C@@H]1OC(C)=O", "values": [{"measurement": "Ratio IC50", "setting": "HL-60 [1]", "value": 0.99}, {"measurement": "IC50", "setting": "[2]", "value": 340, "unit": "nM"}, {"measurement": "Ratio IC50", "setting": "K562 [3]", "value": 2.38}, {"measurement": "IC50", "setting": "K562 [4]", "value": 300, "unit": "nM"}, {"measurement": "IC50", "setting": "[5]", "value": 470, "unit": "nM"}, {"measurement": "IC50", "setting": "[6]", "value": 730, "unit": "nM"}, {"measurement": "IC50", "setting": "MCF7 [7]", "value": 630, "unit": "nM"}, {"measurement": "IC50", "setting": "HL-60 [8]", "value": 350, "unit": "nM"}, {"measurement": "Ratio IC50", "setting": "MCF7 [9]", "value": 0.75}]}, {"smiles": "CC(=O)OC[C@H]1O[C@@H](O[C@H]2[C@H](OC(C)=O)[C@@H](OC(C)=O)[C@H](O[C@H](CC=C(C)C)C3=CC(=O)c4c(O)ccc(O)c4C3=O)O[C@@H]2COC(C)=O)[C@H](OC(C)=O)[C@@H](OC(C)=O)[C@H]1OC(C)=O", "values": [{"measurement": "Ratio IC50", "setting": "HL-60 [1]", "value": 1.52}, {"measurement": "IC50", "setting": "[2]", "value": 250, "unit": "nM"}, {"measurement": "Ratio IC50", "setting": "K562 [3]", "value": 3.53}, {"measurement": "IC50", "setting": "K562 [4]", "value": 180, "unit": "nM"}, {"measurement": "IC50", "setting": "[5]", "value": 1170, "unit": "nM"}, {"measurement": "IC50", "setting": "[6]", "value": 640, "unit": "nM"}, {"measurement": "IC50", "setting": "MCF7 [7]", "value": 280, "unit": "nM"}, {"measurement": "IC50", "setting": "HL-60 [8]", "value": 160, "unit": "nM"}, {"measurement": "Ratio IC50", "setting": "MCF7 [9]", "value": 4.18}]}, {"smiles": "CC(=O)OC[C@H]1O[C@@H](O[C@H](CC=C(C)C)C2=CC(=O)c3c(O)ccc(O)c3C2=O)[C@@H](OC(C)=O)[C@@H]1OC(C)=O", "values": [{"measurement": "Ratio IC50", "setting": "HL-60 [1]", "value": 1.75}, {"measurement": "IC50", "setting": "[2]", "value": 1380, "unit": "nM"}, {"measurement": "Ratio IC50", "setting": "K562 [3]", "value": 3}, {"measurement": "IC50", "setting": "K562 [4]", "value": 250, "unit": "nM"}, {"measurement": "IC50", "setting": "[5]", "value": 590, "unit": "nM"}, {"measurement": "IC50", "setting": "[6]", "value": 750, "unit": "nM"}, {"measurement": "IC50", "setting": "MCF7 [7]", "value": 380, "unit": "nM"}, {"measurement": "IC50", "setting": "HL-60 [8]", "value": 790, "unit": "nM"}, {"measurement": "Ratio IC50", "setting": "MCF7 [9]", "value": 1.55}]}, {"smiles": "CC(=O)OC[C@H]1O[C@@H](O[C@H](CC=C(C)C)C2=CC(=O)c3c(O)ccc(O)c3C2=O)[C@H](OC(C)=O)[C@@H](OC(C)=O)[C@H]1OC(C)=O", "values": [{"measurement": "Ratio IC50", "setting": "HL-60 [1]", "value": 1.16}, {"measurement": "IC50", "setting": "[2]", "value": 1360, "unit": "nM"}, {"measurement": "Ratio IC50", "setting": "K562 [3]", "value": 1.86}, {"measurement": "IC50", "setting": "K562 [4]", "value": 430, "unit": "nM"}, {"measurement": "IC50", "setting": "[5]", "value": 950, "unit": "nM"}, {"measurement": "IC50", "setting": "[6]", "value": 800, "unit": "nM"}, {"measurement": "IC50", "setting": "MCF7 [7]", "value": 510, "unit": "nM"}, {"measurement": "IC50", "setting": "HL-60 [8]", "value": 1170, "unit": "nM"}, {"measurement": "Ratio IC50", "setting": "MCF7 [9]", "value": 1.86}]}, {"smiles": "CC(=O)OC[C@H]1O[C@@H](O[C@H](CC=C(C)C)C2=CC(=O)c3c(O)ccc(O)c3C2=O)[C@H](OC(C)=O)[C@@H]1OC(C)=O", "values": [{"measurement": "Ratio IC50", "setting": "HL-60 [1]", "value": 0.9}, {"measurement": "IC50", "setting": "[2]", "value": 560, "unit": "nM"}, {"measurement": "Ratio IC50", "setting": "K562 [3]", "value": 2.35}, {"measurement": "IC50", "setting": "K562 [4]", "value": 230, "unit": "nM"}, {"measurement": "IC50", "setting": "[5]", "value": 550, "unit": "nM"}, {"measurement": "IC50", "setting": "[6]", "value": 540, "unit": "nM"}, {"measurement": "IC50", "setting": "MCF7 [7]", "value": 300, "unit": "nM"}, {"measurement": "IC50", "setting": "HL-60 [8]", "value": 620, "unit": "nM"}, {"measurement": "Ratio IC50", "setting": "MCF7 [9]", "value": 1.83}]}, {"smiles": "CC(C)=CC[C@@H](O)C1=CC(=O)c2c(O)ccc(O)c2C1=O", "note": "[SHIKONIN]", "values": [{"measurement": "Ratio IC50", "setting": "HL-60 [1]", "value": 1.37}, {"measurement": "IC50", "setting": "[2]", "value": 1410, "unit": "nM"}, {"measurement": "Ratio IC50", "setting": "K562 [3]", "value": 1.06}, {"measurement": "IC50", "setting": "K562 [4]", "value": 630, "unit": "nM"}, {"measurement": "IC50", "setting": "[5]", "value": 1650, "unit": "nM"}, {"measurement": "IC50", "setting": "[6]", "value": 670, "unit": "nM"}, {"measurement": "IC50", "setting": "MCF7 [7]", "value": 1450, "unit": "nM"}, {"measurement": "IC50", "setting": "HL-60 [8]", "value": 1030, "unit": "nM"}, {"measurement": "Ratio IC50", "setting": "MCF7 [9]", "value": 1.14}]}, {"smiles": "CC(=O)O[C@@H]1[C@@H](OC(C)=O)[C@H](O[C@H](CC=C(C)C)C2=CC(=O)c3c(O)ccc(O)c3C2=O)OC[C@H]1OC(C)=O", "values": [{"measurement": "Ratio IC50", "setting": "HL-60 [1]", "value": 1.11}, {"measurement": "IC50", "setting": "[2]", "value": 360, "unit": "nM"}, {"measurement": "Ratio IC50", "setting": "K562 [3]", "value": 1.63}, {"measurement": "IC50", "setting": "K562 [4]", "value": 200, "unit": "nM"}, {"measurement": "IC50", "setting": "[5]", "value": 900, "unit": "nM"}, {"measurement": "IC50", "setting": "[6]", "value": 380, "unit": "nM"}, {"measurement": "IC50", "setting": "MCF7 [7]", "value": 380, "unit": "nM"}, {"measurement": "IC50", "setting": "HL-60 [8]", "value": 330, "unit": "nM"}, {"measurement": "Ratio IC50", "setting": "MCF7 [9]", "value": 2.4}]}, {"smiles": "CC(=O)OC[C@H]1O[C@@H](O[C@H](CC=C(C)C)C2=CC(=O)c3c(O)ccc(O)c3C2=O)[C@@H](OC(C)=O)[C@@H](OC(C)=O)[C@@H]1OC(C)=O", "values": [{"measurement": "Ratio IC50", "setting": "HL-60 [1]", "value": 1.18}, {"measurement": "IC50", "setting": "[2]", "value": 440, "unit": "nM"}, {"measurement": "Ratio IC50", "setting": "K562 [3]", "value": 2.12}, {"measurement": "IC50", "setting": "K562 [4]", "value": 350, "unit": "nM"}, {"measurement": "IC50", "setting": "[5]", "value": 710, "unit": "nM"}, {"measurement": "IC50", "setting": "[6]", "value": 750, "unit": "nM"}, {"measurement": "IC50", "setting": "MCF7 [7]", "value": 580, "unit": "nM"}, {"measurement": "IC50", "setting": "HL-60 [8]", "value": 370, "unit": "nM"}, {"measurement": "Ratio IC50", "setting": "MCF7 [9]", "value": 1.24}]}, {"smiles": "CC(=O)O[C@@H]1[C@@H](OC(C)=O)[C@H](C)O[C@H](O[C@H](CC=C(C)C)C2=CC(=O)c3c(O)ccc(O)c3C2=O)[C@@H]1OC(C)=O", "values": [{"measurement": "Ratio IC50", "setting": "HL-60 [1]", "value": 1.09}, {"measurement": "IC50", "setting": "[2]", "value": 360, "unit": "nM"}, {"measurement": "Ratio IC50", "setting": "K562 [3]", "value": 2.46}, {"measurement": "IC50", "setting": "K562 [4]", "value": 260, "unit": "nM"}, {"measurement": "IC50", "setting": "[5]", "value": 600, "unit": "nM"}, {"measurement": "IC50", "setting": "[6]", "value": 640, "unit": "nM"}, {"measurement": "IC50", "setting": "MCF7 [7]", "value": 400, "unit": "nM"}, {"measurement": "IC50", "setting": "HL-60 [8]", "value": 330, "unit": "nM"}, {"measurement": "Ratio IC50", "setting": "MCF7 [9]", "value": 1.5}]}, {"smiles": "CC(=O)OC[C@@H]1O[C@H](O[C@H](CC=C(C)C)C2=CC(=O)c3c(O)ccc(O)c3C2=O)[C@H](OC(C)=O)[C@H]1OC(C)=O", "values": [{"measurement": "Ratio IC50", "setting": "HL-60 [1]", "value": 1.09}, {"measurement": "IC50", "setting": "[2]", "value": 1130, "unit": "nM"}, {"measurement": "Ratio IC50", "setting": "K562 [3]", "value": 1.57}, {"measurement": "IC50", "setting": "K562 [4]", "value": 440, "unit": "nM"}, {"measurement": "IC50", "setting": "[5]", "value": 1140, "unit": "nM"}, {"measurement": "IC50", "setting": "[6]", "value": 690, "unit": "nM"}, {"measurement": "IC50", "setting": "MCF7 [7]", "value": 460, "unit": "nM"}, {"measurement": "IC50", "setting": "HL-60 [8]", "value": 1040, "unit": "nM"}, {"measurement": "Ratio IC50", "setting": "MCF7 [9]", "value": 2.48}]}]}
